Reference: ChEMBL document CHEMBL3244133, “Synthesis and biological activities of some uronic acids, uronates, uronamides, and urononitriles of pyrimidine nucleosides” (J Med Chem, 1978)
The source made the active and inactive calls. No cut-off for these calls is given here.

Key:
[1] = Competitive inhibition of HSV-1 pyrimidine deoxythymidine kinase using 2-[14C]deoxythymidine as substrate; set-up: species or system Human alphaherpesvirus 1
Method in brief: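 HSV-1 encoded pyrimidine deoxyribonucleoside kinase, purified from LMTK⁻ cells. Assay at 37 °C in 50 mM Tris pH 7.8 with 3 mM ATP·Mg²⁺, 0.3 mg/mL BSA, 0.3 mM 2-mercaptoethanol and 2% glycerol. Substrate was varied [2-¹⁴C]deoxythymidine plus analogue. Reaction was started with enzyme; aliquots were taken over time and phosphorylated product measured. Ki came from double-reciprocal plots.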

L1210 = assay: Inhibition of deoxythymidylate synthetase in mouse L1210 cells at 250 uM; assay type: cell-based
Lacticaseibacillus casei = assay: Inhibition of Lactobacillus casei deoxythymidylate synthetase at 250 uM
[2] = Retention time of the compound by liquid chromatography; assay type: physicochemical
Method in brief: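 Reverse-phase HPLC with a methanol-water gradient, separating uronic acids from the parent pyrimidine bases and nucleosides.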

Enterococcus faecium [3] = assay: Antimicrobial activity against Streptococcus faecium after 15 to 17 hrs by turbidity assay; assay type: functional; settings: read-out: ED50 (the source's name)
Method in brief: (§1)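 S. faecium (ATCC 8043), washed and resuspended in saline to 100 Klett units, then diluted 10-fold as inoculum. Test compound was added to basal medium with deoxythymidine (7 μM final) or folic acid (4.53 nM final). Incubation was 15-17 h at 37 °C. Growth was taken as the turbidity change before versus after incubation, read on a Klett colorimeter with a red filter (640-700 nm).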

[4] = Dissociation constant, pKa of the compound; assay type: physicochemical
[5] = Antiviral activity against HSV1 CL101 infected in African green monkey Vero cells assessed as inhibition of plaque formation at 40 uM after 40 hrs relative to control; assay type: functional, Herpes simplex virus (type 1 / strain CL101); settings: Human alphaherpesvirus 1, Vero
Enterococcus faecium [6] = assay: Antimicrobial activity against Streptococcus faecium assessed as growth inhibition at 400 uM after 15 to 17 hrs by turbidity assay in presence of 7 uM deoxythymidine; assay type: functional; method in brief: as §1
CCRF S-180 [7] = assay: Cytotoxicity against mouse S180 cells at 400 uM after 18 to 42 hrs relative to control; assay type: functional
Enterococcus faecium [8] = assay: Antimicrobial activity against Streptococcus faecium assessed as growth inhibition at 400 uM after 15 to 17 hrs by turbidity assay in presence of 4.53 nM folic acid; assay type: functional; method in brief: as §1
[9] = Antiviral activity against HSV1 CL101 infected in African green monkey Vero cells assessed as inhibition of plaque formation at 400 uM after 40 hrs relative to control; assay type: functional, Herpes simplex virus (type 1 / strain CL101); settings: Human alphaherpesvirus 1, Vero
Enterococcus faecium [10] = assay: Antimicrobial activity against Streptococcus faecium assessed as concentration required for maximum growth inhibition after 15 to 17 hrs by turbidity assay; assay type: functional; method in brief: as §1
[11] = Antiviral activity against HSV1 CL101 infected in African green monkey Vero cells assessed as inhibition of plaque formation at 0.1 uM after 40 hrs relative to control; assay type: functional, Herpes simplex virus (type 1 / strain CL101); settings: Human alphaherpesvirus 1, Vero
CCRF S-180 [12] = assay: Cytotoxicity against mouse S180 cells at 0.001 uM after 18 to 42 hrs relative to control; assay type: functional
[13] = Antiviral activity against HSV1 CL101 infected in African green monkey Vero cells assessed as inhibition of plaque formation at 10 uM after 40 hrs relative to control; assay type: functional, Herpes simplex virus (type 1 / strain CL101); settings: Human alphaherpesvirus 1, Vero
[14] = Antiviral activity against HSV1 CL101 infected in African green monkey Vero cells assessed as inhibition of plaque formation at 200 uM after 40 hrs relative to control; assay type: functional, Herpes simplex virus (type 1 / strain CL101); settings: Human alphaherpesvirus 1, Vero
CCRF S-180 [15] = assay: Cytotoxicity against mouse S180 cells at 5 uM after 18 to 42 hrs relative to control; assay type: functional
[16] = Antiviral activity against HSV1 CL101 infected in African green monkey Vero cells assessed as inhibition of plaque formation at 50 uM after 40 hrs relative to control; assay type: functional, Herpes simplex virus (type 1 / strain CL101); settings: Human alphaherpesvirus 1, Vero

Compound: COC(=O)[C@H]1O[C@@H](n2cc(C)c(=O)[nH]c2=O)C[C@@H]1O
- Ki [1]: 4 µM

Compound: O=c1[nH]c(=O)n([C@H]2C[C@H](O)[C@@H](CF)O2)cc1I
- Ki [1]: 1.5 µM

Compound: COC(=O)[C@H]1O[C@@H](n2cc(Br)c(=O)[nH]c2=O)C[C@@H]1O
- Ki [1]: 2.9 µM

Compound: O=C(O)[C@H]1O[C@@H](n2ccc(=O)[nH]c2=O)C[C@@H]1O
- Ki [1]: 500 µM

Compound: NC(=O)[C@H]1O[C@@H](n2ccc(O)nc2=O)C[C@@H]1O (stereo in doubt; 19) [listing 1 of 2 here]
- inhibition (L1210): inactive
- inhibition (Lacticaseibacillus casei): inactive

Compound: O=c1[nH]cc(I)c(=O)[nH]1
- Retention_time [2]: 8.85 min

Compound: O=C(O)[C@H]1O[C@@H](n2cc(F)c(=O)[nH]c2=O)C[C@@H]1O [RIBOFURANURONIC ACID]
- inhibition (L1210): inactive
- inhibition (Lacticaseibacillus casei): inactive

Compound: CC(=O)O[C@H]1C[C@H](n2cc(I)c(=O)[nH]c2=O)O[C@@H]1C(N)=O
- Ki [1]: 20 µM

Compound: N#C[C@H]1O[C@@H](n2cc(F)c(=O)[nH]c2=O)C[C@@H]1O
- inhibition (L1210): inactive
- Ki [1]: 75 µM
- inhibition (Lacticaseibacillus casei): inactive

Compound: O=C(O)[C@H]1O[C@@H](n2cc(Br)c(O)nc2=O)C[C@@H]1O
- Ki [1]: 2.7 µM
- Retention_time [2]: 2.56 min

Compound: Cc1cn([C@H]2C[C@H](O)[C@@H](CO)O2)c(=O)[nH]c1=O [DOXRIBTIMINE]
- EC50 (Enterococcus faecium [3]): 11 µM
- pKa [4]: 9.8

Compound: NC(=O)[C@H]1O[C@@H](n2cc(Br)c(O)nc2=O)C[C@@H]1O
- inhibition at 40 µM [5]: 42%
- Ki [1]: 0.8 µM
- inhibition (INH) (Enterococcus faecium [6]): 0%
- inhibition at 400 µM (CCRF S-180 [7]): 0%
- inhibition (INH) (Enterococcus faecium [8]): 0%
- inhibition at 400 µM [9]: 92%

Compound: Nc1ccn([C@@H]2O[C@H](C(=O)O)[C@@H](O)[C@@H]2O)c(=O)n1
- inhibition (INH) (Enterococcus faecium [6]): 0%
- inhibition at 400 µM (CCRF S-180 [7]): 76%
- inhibition (INH) (Enterococcus faecium [8]): 0%
- Retention_time [2]: 2.56 min
- inhibition at 400 µM [9]: 0%

Compound: COC(=O)[C@H]1O[C@@H](n2ccc(=O)[nH]c2=O)C[C@@H]1O
- Ki [1]: 500 µM

Compound: Cc1cn([C@H]2C[C@H](O)[C@@H](C(=O)O)O2)c(=O)[nH]c1=O [5'-CARBOXY THYMIDINE]
- Ki [1]: 5.4 µM

Compound: NC(=O)[C@H]1O[C@@H](n2ccc(O)nc2=O)C[C@@H]1O (stereo in doubt)
- Ki [1]: 310 µM
- Activity (Enterococcus faecium [10]): 600 µM

Compound: O=c1ccn([C@H]2C[C@H](O)[C@@H](CO)O2)c(=O)[nH]1 [DEOXYURIDINE]
- Ki [1]: 9.5 µM
- EC50 (Enterococcus faecium [3]): 37 µM
- pKa [4]: 9.3

Compound: Nc1nc(=O)n([C@H]2C[C@H](O)[C@@H](C(=O)O)O2)cc1I
- Retention_time [2]: 3.35 min

Compound: CC(=O)O[C@H]1C[C@H](n2cc(Br)c(=O)[nH]c2=O)O[C@@H]1C#N
- Ki [1]: 28 µM

Compound: NC(=O)[C@H]1O[C@@H](n2cc(I)c(O)nc2=O)C[C@@H]1O
- inhibition at 40 µM [5]: 78%
- Ki [1]: 1 µM
- inhibition (INH) (Enterococcus faecium [6]): 0%
- inhibition at 400 µM (CCRF S-180 [7]): 0%
- inhibition (INH) (Enterococcus faecium [8]): 28%
- inhibition at 400 µM [9]: 96%

Compound: N#C[C@H]1O[C@@H](n2cc(I)c(O)nc2=O)C[C@@H]1O
- Ki [1]: 1.3 µM
- inhibition (INH) (Enterococcus faecium [6]): 0%
- inhibition at 400 µM (CCRF S-180 [7]): 0%
- inhibition (INH) (Enterococcus faecium [8]): 14%
- inhibition at 400 µM [9]: 74%

Compound: Nc1ccn([C@H]2C[C@H](O)[C@@H](CO)O2)c(=O)n1 [DOXECITINE]
- EC50 (Enterococcus faecium [3]): 50 µM

Compound: O=c1[nH]c(=O)n([C@H]2C[C@H](O)[C@@H](CO)O2)cc1F [FLOXURIDINE]
- Ki [1]: 1.5 µM
- inhibition at 0.1 µM [11]: 88%
- inhibition (INH) (Enterococcus faecium [6]): 96%
- inhibition (INH) (Enterococcus faecium [8]): 95%
- inhibition at 0.001 µM (CCRF S-180 [12]): 95%
- Retention_time [2]: 7.93 min

Compound: O=c1[nH]c(=O)n([C@H]2C[C@H](O)[C@@H](CO)O2)cc1Br [BROXURIDINE]
- Ki [1]: 0.2 µM
- inhibition (INH) (Enterococcus faecium [6]): 76%
- inhibition (INH) (Enterococcus faecium [8]): 91%
- inhibition at 10 µM [13]: 99.6%
- Retention_time [2]: 12.16 min

Compound: Nc1nc(=O)n([C@H]2C[C@H](O)[C@@H](CO)O2)cc1Br
- Retention_time [2]: 16.53 min

Compound: CC(=O)O[C@H]1C[C@H](n2cc(C)c(=O)[nH]c2=O)O[C@@H]1CO
- Ki [1]: 58 µM

Compound: Nc1ccn([C@@H]2O[C@H](CO)[C@@H](O)[C@@H]2O)c(=O)n1 [CYTARABINE]
- inhibition at 200 µM [14]: 91%
- Retention_time [2]: 2.07 min
- inhibition at 5 µM (CCRF S-180 [15]): 98%

Compound: Nc1nc(=O)n([C@H]2C[C@H](O)[C@@H](CO)O2)cc1I [IBACITABINE]
- Retention_time [2]: 19.87 min

Compound: O=c1[nH]cc(F)c(=O)[nH]1 [FLUOROURACIL]
- Retention_time [2]: 5.29 min

Compound: COC(=O)[C@H]1O[C@@H](n2cc(F)c(O)nc2=O)C[C@@H]1O
- inhibition (L1210): inactive
- Ki [1]: 410 µM
- inhibition (Lacticaseibacillus casei): inactive
- inhibition (INH) (Enterococcus faecium [6]): 0%
- inhibition at 400 µM (CCRF S-180 [7]): 32%
- inhibition (INH) (Enterococcus faecium [8]): 0%
- inhibition at 400 µM [9]: 0%

Compound: N#C[C@H]1O[C@@H](n2cc(Br)c(=O)[nH]c2=O)C[C@@H]1O
- Ki [1]: 1.8 µM

Compound: Cc1cn([C@H]2C[C@H](O)[C@@H](C(N)=O)O2)c(=O)[nH]c1=O
- Ki [1]: 1.6 µM

Compound: O=C(O)[C@H]1O[C@@H](n2cc(I)c(O)nc2=O)C[C@@H]1O
- Ki [1]: 4.2 µM
- Retention_time [2]: 2.97 min

Compound: COC(=O)[C@H]1O[C@@H](n2cc(I)c(=O)[nH]c2=O)C[C@@H]1O
- Ki [1]: 1.5 µM

Compound: O=c1[nH]c(=O)n([C@H]2C[C@H](O)[C@@H](CO)O2)cc1I [IDOXURIDINE]
- inhibition at 50 µM [16]: 99.7%
- Ki [1]: 0.2 µM
- inhibition (INH) (Enterococcus faecium [6]): 12%
- inhibition (INH) (Enterococcus faecium [8]): 71%
- Retention_time [2]: 14.41 min

Compound: CC(=O)O[C@H]1C[C@H](n2cc(I)c(=O)[nH]c2=O)O[C@@H]1C#N
- Ki [1]: 18 µM

Compound: Nc1nc(=O)n([C@H]2C[C@H](O)[C@@H](C(=O)O)O2)cc1Br
- Retention_time [2]: 3.05 min

Compound: NC(=O)[C@H]1O[C@@H](n2cc(F)c(=O)[nH]c2=O)C[C@@H]1O
- inhibition (L1210): inactive
- Ki [1]: 18 µM
- inhibition (Lacticaseibacillus casei): inactive

Compound: CC(=O)O[C@H]1C[C@H](n2cc(Br)c(=O)[nH]c2=O)O[C@@H]1C(N)=O
- Ki [1]: 192 µM

Compound: O=c1[nH]cc(Br)c(=O)[nH]1 [5-BROMOURACIL]
- Retention_time [2]: 7.69 min

Compound: NC(=O)[C@H]1O[C@@H](n2ccc(O)nc2=O)C[C@@H]1O (stereo in doubt; 19) [listing 2 of 2 here]
- Activity (Enterococcus faecium [10]): 600 µM
- inhibition (INH) (Enterococcus faecium [6]): 71%
- inhibition at 400 µM (CCRF S-180 [7]): 0%
- inhibition (INH) (Enterococcus faecium [8]): 22%
- EC50 (Enterococcus faecium [3]): 200 µM
- inhibition at 400 µM [9]: 0%

Compound: CC(=O)O[C@H]1C[C@H](n2cc(F)c(=O)[nH]c2=O)O[C@@H]1C(N)=O
- Ki [1]: 960 µM
